ChEMBL document CHEMBL4351018, “Novel phenanthridin-6(5H)-one derivatives as potent and selective BET bromodomain inhibitors: Rational design, synthesis and biological evaluation” (Eur J Med Chem, 2019)

Tests used:
[1] = target: Bromodomain testis-specific protein (Homo sapiens) (UniProt Q58F21); experiment: Binding affinity to BRDT bromodomain 1 (unknown origin) at 20 uM by Alpha screen assay relative to control
[2] = target: Bromodomain testis-specific protein (Homo sapiens) (UniProt Q58F21); experiment: Binding affinity to BRDT bromodomain 2 (unknown origin) at 20 uM by Alpha screen assay relative to control
A549 [3] = experiment: Antiproliferative activity against human A549 cells incubated for 48 hrs by MTT assay; assay type: functional, cell-based; details: A549, 48 h
Outline: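 Cells kept in DMEM or RPMI 1640 with 10% FBS at 37 °C, 5% CO2. MTT added for 4 h at 37 °C, formazan dissolved in DMSO, OD read at 570 nm. Survival % taken relative to blank and control wells. Triplicate runs; IC50 from curve fit.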

A549 [4] = experiment: Induction of apoptosis in human A549 cells assessed as late apoptotic cells at 1.0 uM incubated for 48 hrs by annexin V-FITC/PI double staining based flow cytometric analysis (reference value: 0.039%); assay type: functional
A549 [5] = experiment: Induction of apoptosis in human A549 cells assessed as viable cells at 3.0 uM incubated for 48 hrs by annexin V-FITC/PI double staining based flow cytometric analysis (reference value: 98.2%); assay type: functional; details: A549, 48 h, read-out: Activity
A549 [6] = experiment: Induction of apoptosis in human A549 cells assessed as viable cells at 5.0 uM incubated for 48 hrs by annexin V-FITC/PI double staining based flow cytometric analysis (reference value: 98.2%); assay type: functional; details: A549, 48 h, read-out: Activity
A549 [7] = experiment: Induction of apoptosis in human A549 cells assessed as late apoptotic cells at 5.0 uM incubated for 48 hrs by annexin V-FITC/PI double staining based flow cytometric analysis (reference value: 0.039%); assay type: functional
A549 [8] = experiment: Induction of apoptosis in human A549 cells assessed as necrotic cells at 5.0 uM incubated for 48 hrs by annexin V-FITC/PI double staining based flow cytometric analysis (reference value: 0%); assay type: functional
[9] = AUC (0 to infinity) in Sprague-Dawley rat at 2.5 mg/kg, iv measured for 0.083 to 24 hrs by LC-MS/MS/MS analysis; assay type: ADME, organism-based; parameters: dose 2.5 mg/kg, time infinity, route intravenous; details: in vivo
[10] = Apparent clearance in Sprague-Dawley rat at 2.5 mg/kg, iv measured for 0.083 to 24 hrs by LC-MS/MS analysis; assay type: ADME, organism-based; details: in vivo, read-out: CL(app) (converted)
[11] = Half life in Sprague-Dawley rat at 10 mg/kg, po measured for 0.083 to 24 hrs by LC-MS/MS analysis; assay type: ADME, organism-based; details: in vivo
[12] = Tmax in Sprague-Dawley rat at 10 mg/kg, po measured for 0.083 to 24 hrs by LC-MS/MS analysis; assay type: ADME, organism-based; details: in vivo
[13] = Volume of distribution at steady state in Sprague-Dawley rat at 2.5 mg/kg, iv measured for 0.083 to 24 hrs by LC-MS/MS analysis; assay type: ADME, organism-based; details: in vivo, read-out: Vdss
[14] = Cmax in Sprague-Dawley rat at 10 mg/kg, po measured for 0.083 to 24 hrs by LC-MS/MS analysis; assay type: ADME, organism-based; parameters: dose 10 mg/kg, route oral; details: in vivo
A549 [15] = experiment: Induction of cell cycle arrest in human A549 cells assessed as accumulation at […] phase at 3.0 uM incubated for 48 hrs by BrdU/PI staining based flow cytometric analysis; assay type: functional
Outline: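 Subconfluent A549 cells exposed 48 h to 0.3–5.0 μM with DMSO vehicle control. Pulse-labelled with 10 μM BrdU for 30 min at 37 °C before harvest. Fixed in 70% ethanol, denatured in 2 M HCl, neutralised, then stained with fluorescein anti-BrdU antibody and propidium iodide. Analysed by flow cytometry with 488 nm excitation.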

Activity [1]: > 70% | Activity [2]: > 70% | IC50 (A549 [3]): 750 nM | AUC(0-inf) [9]: 505 ng·h/mL | clearance [10]: 85.8 mL/min/kg | half-life [11]: 3.87 h | Tmax [12]: 5.33 h | Vd [13]: 76.7 L/kg | Cmax [14]: 52.4 ng/mL
Structure (SMILES): COc1ccc(Cl)cc1S(=O)(=O)Nc1ccc2[nH]c(=O)c3ccccc3c2c1
Activity (A549 [4]): 6.13% | viability at 3 µM (A549 [5]): 24.6% | viability at 5 µM (A549 [6]): 19.7% | Activity (A549 [7]): 8.25% | Activity (A549 [8]): 0.036% | Activity (A549 [15]): 76.42%
